In the library only some 3% were active in any assay of this set; here they are far more common.
M4 PAM = CHRM4 positive allosteric modulation; AID 624126; activation, % at 3 µM; P08173; CHO-K1 hM4/Gqi5, Fluo-8 calcium fluorescence, ACh EC20; 0% = ACh EC20, 100% = maximal ACh; 360,000 compounds, 0.4% hits;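 active means activation above its plate's cutoff, the mean activation of sample wells plus 3 SD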
CHRM4 antagonist = CHRM4 antagonism in calcium assay. P08173. CHO-hM4 cells, ACh EC80, Fluo-8 calcium fluorescence. inhibition, % at 3 µM. 360,000 compounds, 0.73% hits. AID 624125;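 active means inhibition above its plate's cutoff, the mean inhibition of sample wells plus 3 SD, cut at about 27% in these data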;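 further: 0% = acetylcholine EC80 with DMSO and 100% = DMSO without agonist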
TAAR1 ag = agonists of human TAAR1. Q96RJ0. CHO RD-HGA16 TAAR1, Fluo-8 calcium fluorescence; vehicle wells 0%, saturating PEA agonist 100%. activation, % at 3 µM. 360,000 compounds, 0.99% hits. AID 624467;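 active means activation above the mean activation of all test compounds in the run plus 3 SD, cut at about 38% in these data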
Target sequence (Q96RJ0 whole entry, looked up): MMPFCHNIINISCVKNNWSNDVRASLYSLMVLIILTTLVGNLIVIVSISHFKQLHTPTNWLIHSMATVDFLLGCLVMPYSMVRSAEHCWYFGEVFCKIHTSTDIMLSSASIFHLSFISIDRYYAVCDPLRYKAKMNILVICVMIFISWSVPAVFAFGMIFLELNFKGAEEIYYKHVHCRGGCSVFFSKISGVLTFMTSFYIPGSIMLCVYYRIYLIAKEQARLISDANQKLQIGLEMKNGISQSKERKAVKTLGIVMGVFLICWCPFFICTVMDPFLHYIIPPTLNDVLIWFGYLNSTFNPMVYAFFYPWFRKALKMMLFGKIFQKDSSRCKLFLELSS
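Assay system – CHO-derived RD-HGA16 cells with stable Gα16 and human TAAR1 · Compound dosing – one-point dosing at 3 µM (nominal) · Incubation – 17-24 h seeding, 75 min 37 °C dye, 30 min RT · Measured by – kinetic Fluo-8 calcium fluorescence · Control set – DMSO vehicle as 0%, PEA at EC100 as 100% · Repeats – single well for each compound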
CHRM4 agonist = CHRM4 agonism in calcium assay | P08173 | CHO-K1 hM4/Gqi5, Fluo-8 calcium fluorescence; vehicle 0%, full acetylcholine response 100% | activation, % at 3 µM | 360,000 compounds, 0.14% hits | AID 624127;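 active means activation above the run mean over all test wells plus 3 SD, cut at about 32% in these data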;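 further: peak over basal fluorescence ratio per well then scaled between controls; 0% = DMSO wells and 100% = acetylcholine at EC100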
TAAR1 antag = human TAAR1 antagonism. Q96RJ0. CHO RD-HGA16 TAAR1, Fluo-8 calcium fluorescence, antagonist. inhibition, % at 3 µM. 360,000 compounds, 1.5% hits. AID 624466;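 active means inhibition above a per-plate cutoff, the mean inhibition of test compounds on that plate plus 3 SD, cut at about 49% in these data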;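 further: 0% = DMSO plus EC80 beta-PEA response and 100% = DMSO alone without agonist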
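Test system: hTAAR1-expressing CHO RD-HGA16 cells, Gα16-coupled; Probe or stimulus: EC80 β-phenethylamine stimulus; Compound dosing: single nominal final test compound concentration of 3 µM; Timing: 140 s kinetic read after compound, 140 s after agonist; Signal: Fluo-8 calcium-sensitive fluorescence; Measure: % inhibition of agonist calcium response; Controls: DMSO and EC80 PEA controls.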
Starred values were filed as active, the others as inactive; x = no result shown.

SMILES	M4 PAM	CHRM4 antagonist	TAAR1 ag	CHRM4 agonist	TAAR1 antag
Cc1cc(N/N=C/c2ccccc2)nc(N)n1	6.6	-4.9	40.7*	0.5	8.9
COCCN(C(=O)COC(=O)C12CC3CC(CC(Cl)(C3)C1)C2)c1c(N)n(Cc2ccccc2)c(=O)[nH]c1=O	27.0*	-15.1	0.1	1.5	-13.6
CCN(CC(=O)Nc1c(F)cccc1F)C(=O)CSc1ccc(F)cc1	-1.4	-1.5	-0.4	1.6	-3.3
C=Cn1cc(CNC[C@H]2O[C@@H](n3ccc(N)nc3=O)[C@H](O)[C@@H]2O)c(C)n1	1.8	-6.9	0.0	0.9	-1.8
COc1ccc(C(=O)NNC(=O)CSc2nnc(COc3ccc4ccccc4c3)n2C)cc1	14.4	11.9	43.6*	-0.6	-2.2
N#CCC1(O)C(=O)Nc2ccccc21 (configuration not stated)	x	x	0.2	x	-4.8
CC(c1ccccc1)C1OCC(C[N+]2(C)CCCCC2)O1 (configuration not stated)	-24.2	45.4*	0.2	-0.1	5.5
COc1ccc(C(=O)NNC(=O)CSc2nnc(COc3ccccc3)n2C)cc1	5.9	4.8	14.2	-0.9	-12.9
Cc1ccc(S(=O)(=O)N2CCN(C(=O)c3cc(=O)[nH]c4ccccc34)CC2)c(C)c1	-9.2	9.3	20.1	13.2	51.4*
Cc1cccc(C)c1OCc1nnc(SCC(=O)O)n1-c1c(C)cccc1C	x	x	-0.5	x	-5.5
CCc1ccc(NC(=O)c2ccc(F)c(S(=O)(=O)N(CC)c3ccccc3)c2)cc1	-5.3	0.1	6.1	3.1	58.9*
O=C(Cc1ccc(NC2=NC3CS(=O)(=O)CC3S2)cc1)NCc1ccccc1 (configuration not stated)	-1.9	9.2	10.6	0.7	-36.0
Cc1[nH]c2ccccc2c1C1=CC(=O)C=CC1=O	-7.9	45.2*	9.6	6.1	14.0
Cc1ccc(-c2cc(C(=O)N3CCN(c4ncccn4)CC3)c3ccccc3n2)cc1	-6.3	4.9	16.5	11.3	50.5*
CN(C)S(=O)(=O)N1CCc2ccc(NC(=O)C3CCCO3)cc2C1 (configuration not stated)	19.8*	-4.5	2.0	0.4	-29.7
O=C1NC(Cc2ccc(O)cc2)c2nc3ccc(Br)cc3c(=O)n2-c2ccc(Cl)cc21 (configuration not stated)	x	x	8.3	x	-23.7
N#CCCN(C(=O)COC(=O)c1ccc(CNS(=O)(=O)c2ccc(F)c(Cl)c2)cc1)c1ccc(F)cc1	-17.1	50.5*	19.4	14.8	30.9
O=C(Nc1ccc(S(=O)(=O)NC2=NCCCCC2)cc1)c1cccc(OC(F)F)c1	4.1	-17.7	1.1	2.0	3.5
COc1cc(-c2cc(C(=O)Nc3cccc(C(C)=O)c3)c3ccccc3n2)cc(OC)c1OC	-13.1	9.2	20.0	27.6	68.3*
CCOC1CCCc2oc(-c3ccsc3)c(-c3cnc(OC)nc3)c21 (configuration not stated)	-0.6	4.6	0.3	0.7	-11.2
CCCOc1cccc(-c2cc(C(=O)N/N=C/c3ccccn3)c3ccccc3n2)c1	-2.9	-0.6	6.7	12.9	34.0
Cc1ccc(-c2nc3cccnc3o2)cc1NC(=O)COc1ccc(C(C)(C)C)cc1	-9.1	24.7	16.9	9.7	68.6*
CCOC(=O)CN1CCCc2nc(-c3ccc(OC)cc3)ccc21	x	x	0.0	x	-12.3
N#CCOC(=O)C1c2ccccc2Oc2ccccc21	-6.4	-7.0	-1.1	-0.5	-7.7
O=C(NCCN1CCOCC1)c1ccc(-c2ccccc2)cc1	-5.3	5.6	x	0.6	x
C[C@@H]1CCCCO[C@@H](CN(C)C(=O)CCCN(C)C)[C@@H](C)CN([C@H](C)CO)C(=O)c2cc(N(C)C)ccc2O1	-6.8	9.5	4.5	0.9	-4.5
CC(C)(O)C#Cc1ccc(CNC[C@H]2O[C@@H](n3cnc4c(N)ncnc43)[C@H](O)[C@@H]2O)s1	0.3	5.9	1.5	0.9	-3.3
CC(=O)N1C[C@@H](CO)[C@@H]2C[C@H]1c1ccccc1N2C	x	x	1.4	x	-5.5
CCc1ccc(NC(=S)NCc2cccnc2)cc1	5.3	-5.9	5.9	0.6	-8.7

From PubChem BioAssay
